# Compound activity (PubChem)
# NadD block = inhibitors of S. aureus NadD, primary screen, biochemical, colorimetric, uHTS; purified NadD enzyme, colorimetric absorbance read-out; Nicotinate-nucleotide adenylyltransferase NadD (Staphylococcus aureus N315); inhibition, % at 20 µM; 0.78% of 360,000 active; AID 602399, 2012; in the data active = inhibition above about 26%
# SUMO1-SIM PPI = modulators of SUMO1 protein-protein interactions, primary screen, biochemical, uHTS; 0.33% of 360,000 active; inhibition, % at 20 µM; SUMO1 binding to a labelled peptide, TR-FRET, 1 h; Small ubiquitin-related modifier 1 (Homo sapiens), P63165; in the data active = inhibition above about 37%
# Target sequence (P63165 whole entry, looked up): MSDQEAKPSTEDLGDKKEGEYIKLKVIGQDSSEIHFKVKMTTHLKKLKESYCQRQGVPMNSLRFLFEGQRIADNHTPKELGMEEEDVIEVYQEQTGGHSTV
# Scp1 inh = Scp-1 phosphatase inhibitors, primary screen, biochemical, colorimetric, uHTS; 0.88% of 340,000 active; inhibition, % at 20 µM; Recombinant Scp1, phosphopeptide, malachite green phosphate absorbance;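 active = inhibition above about 50% at 20 µM, limit read from the data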;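 note: plate controls were DMSO wells with enzyme for no effect and wells lacking enzyme for full effect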
# Target sequence (Q9GZU7 76-261 limits assumed): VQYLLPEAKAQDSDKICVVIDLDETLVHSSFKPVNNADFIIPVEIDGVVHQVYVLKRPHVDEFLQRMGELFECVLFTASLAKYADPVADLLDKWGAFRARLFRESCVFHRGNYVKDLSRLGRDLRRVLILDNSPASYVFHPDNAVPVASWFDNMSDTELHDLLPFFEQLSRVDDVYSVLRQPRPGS
#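 Test system – truncated SCP-1 phosphatase (76-261aa) · Reagent – Phosphorylated 17-residue peptide substrate · Incubation – 45 min room-temperature reaction, 5 min colour, 30 min stabiliser · Detection – colorimetric phosphate reagent with accelerator and stabiliser, absorbance at 630 nm · Measure – % inhibition at 20 µM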
# STEP inh = STEP phosphatase inhibitors, primary screen, biochemical, fluorescence intensity, uHTS | recombinant STEP, OMFP fluorogenic substrate | inhibition, % at 20 µM | 0.25% of 360,000 active | AID 588621, 2011;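 active = inhibition at 20 µM, scaled per plate between control wells, above about 37%, limit read from the data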;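 note: 0% = DMSO with enzyme and substrate and 100% = substrate only without enzyme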
#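 Test system: STEP tyrosine phosphatase / Reagent: OMFP at 25 µM / Doses: 20 µM, 1% DMSO / Read-out: percent inhibition scaled to no-enzyme and uninhibited-enzyme controls, plate-pattern corrected / Detection: FITC-channel fluorescence of OMFP product / Medium: Bis-Tris buffer pH 6.0, 2.5 mM DTT, 0.005% Tween 20 / Schedule: 20 min at room temperature, dark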
# LMPTP block = LMPTP phosphatase inhibitors, primary screen, biochemical, fluorescence intensity, uHTS; recombinant LMPTP-A, OMFP fluorogenic substrate; inhibition, % at 20 µM; 0.22% of 360,000 active;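 active = compounds that cut the enzyme signal by at least half of the control window in the single-dose screen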;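 note: plate controls were DMSO wells with enzyme plus substrate for no effect and substrate without enzyme for full effect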
# Target sequence (P24666 whole entry, looked up): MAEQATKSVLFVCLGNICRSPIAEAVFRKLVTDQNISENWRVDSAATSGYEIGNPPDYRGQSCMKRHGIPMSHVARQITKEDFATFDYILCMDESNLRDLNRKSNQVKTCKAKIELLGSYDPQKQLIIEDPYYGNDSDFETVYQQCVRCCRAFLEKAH
#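 Assay system: LMPTP-A, protein tyrosine phosphatase of low molecular weight / Medium: pH 6.0 Bis-Tris buffer with DTT and Triton X-100 / Schedule: 50 min enzyme reaction at room temperature, protected from light / Measured by: endpoint fluorescence intensity from OMFP dephosphorylation / Read-out basis: % inhibition relative to no-enzyme and uninhibited control wells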
# DNMT1 inh = human DNMT1 methyltransferase inhibitors, primary screen, biochemical, molecular beacon, fluorescence, HinP1I cleavage, uHTS; inhibition (reported as % activation of signal), % at 10 µM; 0.83% of 360,000 active; AID 588458, 2011; in the data active = inhibition above about 50%
# Active calls of the source: *; . = no result shown. Sampled rows, rich in hits. Any-hit rate of the full collection: about 2.4%.
SMILES,NadD block,SUMO1-SIM PPI,Scp1 inh,STEP inh,LMPTP block,DNMT1 inh
O=C(O)COc1ccccc1C(Nc1ccccn1)c1cc(Cl)c2cccnc2c1O (stereo not given),38*,11,-5,0,10,0
CCOC(=O)c1c(NC(=O)C(=O)N/N=C/c2ccc(O)c(OC)c2)sc2c1CCCCC2,32*,3,0,1,3,-12
CC(CNC(=O)c1cccs1)c1ccc([N+](=O)[O-])cc1 (stereo not given),1,56*,5,-3,-1,-3
Cc1cc(C)cc(NC(=O)C2CCCN2C(=O)Oc2ccccc2)c1 (stereo not given),0,1,-5,-1,0,-4
COc1cc(NC(=O)c2ccccc2)c(OC)cc1NC(=O)CN1C(=O)NC2(CCCCC2C)C1=O (stereo not given),4,4,8,6,1,-7
O=S(=O)(O)c1cc(Cl)cc(N=Nc2ccc(O)cc2O)c1O,9,-14,73*,3,50*,68*
CCc1nnc(NC(=O)CSc2ncnc3c2oc2ccccc23)s1,8,66*,-7,0,1,-21
O=Nc1c(-c2ccccc2)[nH]n(-c2ccccc2)c1=O,1,-26,-6,0,0,-3
COc1cccc(NC(=O)CN(C)C(=O)c2cc3c(s2)CCC3)c1,.,.,60*,.,.,.
CCOC(=O)c1c(NC(=O)CSc2nnc(C)c(=O)[nH]2)sc2c1CCCC2,6,25,-13,4,-1,-5
O=C(O)CCCN1C(=O)/C(=C\c2ccc(-c3nc4ccccc4s3)o2)SC1=S,8,56*,75*,65*,22,85*
Nc1sc(-c2ccccc2)c(Cc2ccccc2)c1C(=O)O,11,1,1,1,1,0
CC(=O)NC(CCCN1C(=O)c2ccccc2C1=O)c1nnn(C)n1 (stereo not given),-5,-6,-5,-3,-1,4
CCCn1c(C)nc2c(c1=O)c1nc3ccccc3nc1n2CCC1=CCCCC1,3,-11,3,3,1,-1
CCCn1c(SCc2cc(=O)oc3ccc4ccccc4c23)n[nH]c1=O,-2,-21,-3,-1,-1,-5
CCOCCCNC(=O)C(c1ccc(OC)cc1)N(Cc1cccs1)C(=O)c1ccccc1O (stereo not given),-6,4,-4,0,0,-2
O=C(N/N=C/c1ccc(O)cc1O)c1ccc(CN2C(=O)c3cccc4cccc2c34)cc1,44*,8,21,3,3,-6
C/C(=N\Nc1ccccn1)c1ccc(S(=O)(=O)NCc2ccco2)cc1,-5,-1,-2,3,0,-5
C/C(CCc1ccc2c(c1)OCO2)=N\N=C1\NC(=O)CC(C(=O)Nc2ccc(C(=O)O)cc2)S1 (stereo not given),-6,-2,32,4,0,0
Cc1ccc(-n2cc(CN3CCC(O)(c4ccccn4)CC3)c(-c3ccc(F)cc3)n2)cc1,-6,0,3,3,0,-2
O=C(NC(=S)NCC1CCCO1)c1cccc([N+](=O)[O-])c1 (stereo not given),-5,-23,-2,2,-2,-1
CCc1ccc(CNC(=O)Cc2ccc(NC(=O)C3=C(C)OCCS3)cc2)cc1,1,2,85*,2,6,48
O=C(NN1C(=O)CSC1=S)c1cccnc1,-1,60*,-4,4,0,-3
CCOC(=O)C1=C(COC(=O)c2ccc(Cl)nc2)NC(=O)NC1C (stereo not given),-5,2,-1,0,1,10
N#C/C(=C/c1ccc(-c2cc([N+](=O)[O-])ccc2Cl)o1)C(N)=O,7,39*,45,8,34,39
SMILES,NadD block,SUMO1-SIM PPI,Scp1 inh,STEP inh,LMPTP block,DNMT1 inh
COc1ccccc1C(=O)NCC(=O)OCC(=O)Nc1ccc2[nH]c(=O)[nH]c2c1,1,47*,-7,-3,-1,2
CCOc1cccc(C(=O)Nc2ccc(N3CCCC3)cc2)c1,8,-49,-2,2,8,37
COc1ccc(NC(=O)C2CC(=O)N/C(=N/N=C/c3ccccc3)S2)cc1 (stereo not given),-4,-2,4,4,-3,9
Cc1ccc2c(nc3s/c(=C\c4ccc(-c5ccccc5C(=O)O)o4)c(=O)n32)c1C,19,18,76*,34,11,63*
CCOC(=O)c1sc2nc3c(SCCC(=O)O)cc(C(=O)c4cc(OC)ccc4O)cn3c(=O)c2c1C,43*,84*,27,96*,92*,104*
CCOC(=O)c1c(NC(=O)CSc2nnc(C)c(=O)[nH]2)sc(C)c1-c1ccc(C)cc1,15,38*,-5,3,2,-3
C=CCCC(=O)Nc1nc(C)c(-c2csc(Nc3cccc(OC)c3)n2)s1,28,78*,6,0,-1,-44
CCn1c(SCC(=O)c2ccc(Cl)cc2)nnc1-c1ccoc1C,14,39*,-2,1,-1,0
O=C1c2cc(Br)ccc2N(Cc2ccc(Br)cc2)S(=O)(=O)C1c1cc(Cl)c(Cl)cc1[N+](=O)[O-] (stereo not given),32*,20,-4,4,4,-9
CC[C@H]1OC(=O)[C@H](C)[C@@H](O[C@H]2C[C@@](C)(OC)[C@@H](O)[C@H](C)O2)[C@H](C)[C@@H](O[C@@H]2O[C@H](C)C[C@H](N(C)C)[C@H]2O)[C@](C)(O)C[C@@H](C)CN(C)[C@H](C)[C@@H](O)[C@]1(C)O,-10,7,-3,1,0,2
CC(O)C(NS(=O)(=O)c1ccc2ccccc2c1)C(=O)OCC(=O)Nc1ccccc1OC(F)F (stereo not given),-8,-4,-9,-3,-1,-6
C[C@@H]1CN([C@@H](C)CO)C(=O)CCCn2nncc2CO[C@@H]1CN(C)S(=O)(=O)c1ccc2c(c1)OCCCO2,-1,8,.,0,0,0
Cc1nc(NC(=O)c2ccccc2)sc1-c1csc(Nc2ccc(C(=O)O)cc2)n1,12,92*,80*,1,43,-6
COc1cccc(CN2CCC2(C)C(=O)Nc2ccc3c(c2)OCO3)c1F (stereo not given),0,-4,.,2,-1,1
CC(/C=C/c1ccc(N(C)C)cc1)=N/N=C1/NC(=O)CC(C(=O)Nc2ccc(Cl)cc2)S1 (stereo not given),47*,-5,2,-3,4,-31
